RanGTP-Imp inh – disruptors of Ran-importin-beta complex formation – biochemical, FRET, CFP-Ran, YFP-importin-beta, homogeneous, primary screen; cell-free CFP-Ran/YFP-importin-beta FRET ratio; inhibition, % (no concentration beside the values); actives 1.1% (n = 300,000); AID 2216;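 active = more than half of the replicate wells show a fall in the fluorescence ratio signal beyond about 16%, limit read from the data, passing the limit was not always enough; inconclusive = exactly half of the replicate wells pass the set limit; inactive = fewer than half of replicates pass the limit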
PERK inh – blocks human PERK kinase; Q9NZJ5; CHO PERK-DD fusion, SEAP luminescence translation reporter; inhibition, % at 5.6 µM; actives 0.17% (n = 220,000);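 active = inhibition above the mean inhibition of all tested compounds plus 3 SD, set separately per screening campaign, cut at about 2.9% in these data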;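 also: PERK kinase domain activated by AP20187 dimerizer at 100 nM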
Hck Nef HTS – blocks Nef-activated human Hck kinase. Recombinant Hck-YEEI plus Nef, Z-Lyte FRET kinase assay. actives 0.68% (n = 220,000). inhibition, % at 20 µM;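 active = Hck-Nef kinase inhibition above about 50%, limit read from the data; inactive = inhibition below that limit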
Runt-SMMHC FRET – Runt domain-CBFb-SMMHC interaction inhibition | Cerulean-Runt/Venus-CBFb-SMMHC FRET ratio 530/480, 1 h | inhibition, % at 20 µM | actives 0.74% (n = 220,000) | AID 1434;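 active = mean inhibition across duplicate retests at 20 µM reaching about 50%, limit read from the data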;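 also: inhibitors lower the FRET ratio by blocking Runt binding to CBFb-SMMHC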
Runt-CBFb FRET – blocks binding of human RUNX1 Runt domain to CBFb. Q01196+Q13951. Cerulean-Runt/Venus-CBFb FRET ratio 530/480, 1 h. inhibition, % at 20 µM. actives 0.46% (n = 220,000). AID 1496;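 active = inhibition over about 50% at 20 µM in the single-dose screen, limit read from the data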
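Assay system: Cerulean-tagged RUNX1 Runt domain (FRET donor) fusion protein / Amount: 100 nM each of Venus-CBFb and Cerulean-Runt domain / Medium: Tris buffer pH 7.5 with salts and BSA / Also added: Venus-CBFb 100 nM / Schedule: 1 h complex formation plus 1 h compound treatment, room temperature / Signal: FRET fluorescence / Read-out: loss of energy transfer signal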
eIF4E 4G PPI – eIF4E/eIF4G interaction inhibition in translation initiation; inhibition, % at 21.7 µM; AID 782; TR-FRET eIF4E-eIF4GI(517-606) binding, 2 h; actives 0.37% (n = 220,000); P63073+Q04637;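 active = inhibition above about 30%, limit read from the data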
Hits are given with their value; i = inactive; ? = inconclusive; nt = not tested or not shown; [ ] = dose if it differs, or a comment. A selection: hits, their analogues and other compounds. The true share with any hit is near 2.2%.

SMILES | RanGTP-Imp inh | PERK inh | Hck Nef HTS | Runt-SMMHC FRET | Runt-CBFb FRET | eIF4E 4G PPI
CCOC(=O)C1=C(O)/C(=C/c2cn(CC(=O)N3CCCC3)c3ccccc23)SC1=Nc1ccccc1 | i | i | i | 83 | i | i
COc1cc(C=C2C(=O)c3ccccc3C2=O)cc(OC)c1OC | i | i | i | i | i | i
COc1cccc(Cn2c(N)c(C#N)c3nc4ccccc4nc32)c1OC | i | i | i | i | i | i
NC(=O)CSc1nnc(CNc2ccc(F)cc2)n1CC1CCCO1 (stereo not drawn) | i | 3.0 | i | i | i | i
N=c1c(C(=O)NC2CCCC2)cc2c(=O)n3ccccc3nc2n1CCCN1CCOCC1 | 140 | nt | nt | nt | nt | nt
CC(=O)c1c(N2CCN(C)CC2)nc(=S)n(Cc2ccccc2)c1C | ? | i | i | 82.9 | 62.5 | i
COc1cccc(C2C3CN(C)CC=C3C(C#N)=C(N)C2(C#N)C#N)c1OC (stereo not drawn) | 38.7 | i | i | 61.5 | 74.0 | i
CCN1CCN(c2nc3c(C)cccn3c(=O)c2/C=C(\C#N)C(=O)NC)CC1 | i | nt | nt | nt | nt | nt
CN(C)c1ccc(N/C(=N\S(=O)(=O)c2cccs2)c2ccccc2)cc1 | i | i | i | i | i | i
COc1ccc(-c2nc3n(n2)C(=O)CC(c2ccco2)S3)cc1 (stereo not drawn) | i | i | i | i | i | i
CCOc1ccc(CCNS(=O)(=O)c2ccc3c(c2)oc(=O)n3C)cc1OCC | i | nt | nt | nt | nt | nt
Cc1ccc(C(=O)Nc2ncc(C)s2)o1 | i | i | i | i | i | i
CCOc1ncccc1C(=O)OCC(=O)c1cc(OC)c(OC)c(OC)c1 | i | i | i | i | i | i
COc1c(Br)cc([N+](=O)[O-])c(OC)c1C(=O)NC(=O)Nc1cc(Cl)cc(Cl)c1 | i | i | i | i | i | i
N=c1c(C(=O)NC2CCCCC2)cc2c(=O)n3ccccc3nc2n1Cc1ccc(F)cc1 | 159.0 | nt | nt | nt | nt | nt
CCc1c(C)c(C#N)c2nc3ccccc3n2c1Cl | 21 | i | i | i | i | i
CC(=O)c1c(N2CCN(c3ccccn3)CC2)nc(=S)n(-c2ccccc2)c1C | 57.0 | i | i | 98.8 | 93.1 | i
O=c1cc(CN2CCN(Cc3ccccc3)CC2)c2cc3c(cc2o1)CCC3 | i | i | i | 81.1 | i | i
Cn1cc(CN2CCC(CO)(CCCc3ccccc3)CC2)c(-c2ccccc2)n1 | ? | i | i | i | i | i
Cc1ccc(NC(=O)c2ccc(-n3cncn3)c([N+](=O)[O-])c2)cc1 | 26.0 | i | i | i | i | i
CCOc1ccccc1NS(=O)(=O)c1ccc2[nH]c(=O)[nH]c2c1 | i | nt | nt | nt | nt | nt
O=C(CSC1CS(=O)(=O)c2cc([N+](=O)[O-])ccc21)NNC(=O)c1ccccc1 (stereo not drawn) | 18 | i | i | i | i | i
CCOC(=O)c1cc(C(=O)OCC)c2ccccn2c1=O | 66 | i | 95 | 60 | 97 | i
N#CC(C#N)=C1C=C2C=C(N3CCOCC3)CCC2CC1 (stereo not drawn) | i | i | i | 86 | i | i
Cc1ccc(-c2oc3ccccc3c(=O)c2OCC(=O)O)cc1 | i | i | i | i | i | i
SMILES | RanGTP-Imp inh | PERK inh | Hck Nef HTS | Runt-SMMHC FRET | Runt-CBFb FRET | eIF4E 4G PPI
CCCCn1c(-c2ccc(OC)cc2)nc2c(=O)n(C)c(=O)[nH]c21 | i | nt | nt | nt | nt | nt
CCOC(=O)c1cc(C)[nH]c(=O)c1C#N | i | i | i | 56.2 | i | i
COc1ccc(CCNC(=O)c2cc3c(=O)n4ccccc4nc3n(CCCN3CCOCC3)c2=N)cc1OC | 16 | nt | nt | nt | nt | nt
Cc1ccc(C(=O)Oc2cccnc2)cc1[N+](=O)[O-] | i | i | i | i | 102 | i
CN(C)CCCNc1c2c(nc3cc(-c4cccc(F)c4)nn13)CCC2 | 27 | i | i | i | i | i
Nc1c(C(=O)NCCN2CCOCC2)c2nc3ccccc3nc2n1-c1ccccc1 | 81 | i | i | 98 | i | i
O=C(c1ccc([N+](=O)[O-])cc1)c1cc2ccc(O)cc2oc1=O | i | nt | nt | nt | nt | nt
Sc1oc(-c2ccccc2)cc1C=Nc1ccccc1 | i | i | i | i | i | i
CCN(CC)c1ccc(/C=C(\C#N)C(N)=O)cc1 | nt | i | i | 63 | i | i
